Holding throughout (type): functional
Assay [1] deals with HT-29. The experiment in a line: Growth inhibition of human HT-29 cells after 72 hrs y MTT assay. The conditions noted are these: HT-29, 72 h. The essentials:
(§1)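 Cells kept in DMEM with 10% FBS, 10 mM sodium bicarbonate, penicillin, streptomycin and 4 mM glutamine at 37 °C under 5% CO2. Log-phase cells were plated in duplicate at 2500–4000 cells/well. After 24 h, compound in medium was added; analogue stocks were 40 mM in DMSO. Growth was read after 72 h by MTT absorbance at 540 nm in dose-response testing.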
(Formazan colour is commonly taken as a measure of viable cells.)

Assay [2] in a line: Growth inhibition of human SJ-G2 cells after 72 hrs y MTT assay. The conditions noted are these: SJ-G2, 72 h. The essentials: as §1
Assay [3] in a line: Growth inhibition of human BE(2)-C cells after 72 hrs y MTT assay. The essentials: as §1
Assay [4] concerns SW480. The experiment in a line: Growth inhibition of human SW480 cells after 72 hrs y MTT assay. To be noted: SW480, 72 h. In short, it runs like this:
as §1

The test system of assay [5] is MCF7. The experiment in a line: Growth inhibition of human MCF7 cells after 72 hrs y MTT assay. To be noted: MCF7, 72 h. In short, it runs like this: as §1
The test system of a further assay is A2780. In words: Growth inhibition of human A2780 cells after 72 hrs y MTT assay. To be noted: A2780, 72 h. The essentials:
as §1

Assay [6] concerns NCI-H460. In words: Growth inhibition of human H460 cells after 72 hrs y MTT assay. The conditions noted are these: NCI-H460, 72 h. The essentials: as §1
Assay [7] relates to A-431. In words: Growth inhibition of human A431 cells after 72 hrs y MTT assay. To be noted: A-431, 72 h. The essentials: as §1
Assay [8] relates to DU-145. In words: Growth inhibition of human DU145 cells after 72 hrs y MTT assay. The conditions noted are these: DU-145, 72 h. In short, it runs like this: as §1
The test system of assay [9] is HT-29. In words: Growth inhibition of human HT-29 cells at 100 uM after 72 hrs y MTT assay. The conditions noted are these: Homo sapiens, HT-29, 72 h; read-out: GI. In short, it runs like this:
(§2)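 Log-phase cells in supplemented DMEM (10% FBS, 4 mM glutamine, antibiotics; 37 °C, 5% CO2) were plated in duplicate at 2500–4000 cells/well. Compound was added 24 h later at a fixed 100 µM, from 40 mM DMSO stocks. After 72 h, MTT absorbance was read at 540 nm and expressed as percent growth inhibition; 100% means total inhibition.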

Assay [10] in a line: Growth inhibition of human SJ-G2 cells at 100 uM after 72 hrs y MTT assay. The conditions noted are these: Homo sapiens, SJ-G2, 72 h; read-out: GI. In short, it runs like this: as §2
Assay [11] in a line: Growth inhibition of human BE(2)-C cells at 100 uM after 72 hrs y MTT assay. To be noted: Homo sapiens, BE(2)-C, 72 h; read-out: GI. In short, it runs like this: as §2
Assay [12] has as its system SW480. The experiment in a line: Growth inhibition of human SW480 cells at 100 uM after 72 hrs y MTT assay. The conditions noted are these: Homo sapiens, SW480, 72 h; read-out: GI. The essentials: as §2
In assay [13] the test system is MCF7. In words: Growth inhibition of human MCF7 cells at 100 uM after 72 hrs y MTT assay. The conditions noted are these: Homo sapiens, MCF7, 72 h; read-out: GI. In short, it runs like this:
as §2

Assay [14] relates to NCI-H460. In words: Growth inhibition of human H460 cells at 100 uM after 72 hrs y MTT assay. The essentials: as §2
Assay [15] relates to A-431. The experiment in a line: Growth inhibition of human A431 cells at 100 uM after 72 hrs y MTT assay. The essentials: as §2
The test system of assay [16] is DU-145. In words: Growth inhibition of human DU145 cells at 100 uM after 72 hrs y MTT assay. In short, it runs like this:
as §2

`O=C1O[C@H](OCCCOP(=O)(OCC(Cl)(Cl)Cl)OCC(Cl)(Cl)Cl)[C@@H]2[C@H]1[C@H]1CC[C@@H]2O1`: the GI50 (usually the concentration at which growth is held to half of that of the control) was 37 µM in the assay with HT-29 [1]; 41 µM in assay [2]; above 100 µM in [3]; above 100 µM in the assay with SW480 [4]; 89 µM with MCF7 [5]; 81 µM with A2780. Besides, the concentration for 50% growth inhibition (GI50) with NCI-H460 [6], with A-431 [7] and with DU-145 [8] was above 100 µM throughout.

Turning to `CCO[C@H]1OC(=O)[C@H]2[C@@H]1[C@@H]1CC[C@H]2O1`, the GI50 in the assay on HT-29 [1] is 77 µM; in [2], 49 µM; in assay [3] it was above 100 µM; in the assay with SW480 [4], above 100 µM; in the assay with MCF7 [5], above 100 µM; with A2780, above 100 µM. Moreover, the GI50 in the assay with NCI-H460 [6], in the assay on A-431 [7] and with DU-145 [8] was above 100 µM in each case.

Turning to `C#CCCCCO[C@H]1OC(=O)[C@H]2[C@@H]1[C@@H]1CC[C@H]2O1`, the GI50 is 51 µM with HT-29 [1]; 55 µM in [2]; above 100 µM in assay [3]; above 100 µM with SW480 [4]; above 100 µM with MCF7 [5]; above 100 µM with A2780. For the same compound, the concentration for 50% growth inhibition (GI50) in the assay with NCI-H460 [6], with A-431 [7] and with DU-145 [8] was above 100 µM throughout.

`CCCCCO[C@H]1OC(=O)[C@H]2[C@@H]1[C@@H]1CC[C@H]2O1`: the 50% growth inhibitory concentration (GI50) with HT-29 [1] was 32 µM; in [2] it was 37 µM; in assay [3] it was 38 µM; in the assay with SW480 [4] it was 39 µM; in the assay with MCF7 [5], 27 µM; in the assay with A2780, 20 µM. Moreover, the GI50 was above 100 µM in the assay on NCI-H460 [6], 68 µM with A-431 [7] and above 100 µM with DU-145 [8].

Regarding `CCCCCCCCO[C@H]1OC(=O)[C@H]2[C@@H]1[C@@H]1CC[C@H]2O1`, the GI50 is 40 µM with HT-29 [1]; 45 µM in assay [2]; 51 µM in assay [3]; 49 µM in the assay with SW480 [4]; 36 µM in the assay on MCF7 [5]; 28 µM with A2780. For the same compound, the results for the GI50 with NCI-H460 [6], with A-431 [7] and in the assay with DU-145 [8] were above 100 µM, 72 µM and 86 µM, respectively.

In the case of `CCOP(=O)(OCC)OCCCO[C@H]1OC(=O)[C@H]2[C@@H]1[C@@H]1CC[C@H]2O1`, the GI50 with HT-29 [1] is 17 µM; in assay [2] it was 43 µM; in assay [3] it was 9 µM; in the assay on SW480 [4] it was 9 µM; in the assay on MCF7 [5], 20 µM; in the assay on A2780, 22 µM. Besides, the 50% growth inhibitory concentration (GI50) with NCI-H460 [6] was above 100 µM; in the assay on A-431 [7], 87 µM; in the assay with DU-145 [8], 84 µM.

On to `O=C1O[C@H](OCCCOP(=O)(O)O)[C@@H]2[C@H]1[C@H]1CC[C@@H]2O1`, for which the GI50 in the assay with HT-29 [1] was determined as 42 µM; in [2] it was 57 µM; in assay [3], 67 µM; in the assay with SW480 [4], 65 µM; in the assay on MCF7 [5] it was 45 µM; with A2780 it was 33 µM. Moreover, the GI50 in the assay on A-431 [7] amounted to 52 µM; in the assay on DU-145 [8] it was 65 µM.

`O=C1O[C@@H](OCC2CO2)[C@@H]2[C@H]1[C@H]1CC[C@@H]2O1` (stereo in doubt; 22): the inhibition of growth at 100 µM is 74% with HT-29 [9]; 76% in assay [10]; 38% in assay [11]; 28% in the assay with SW480 [12]; 40% in the assay with MCF7 [13]. Further, the “growth inhibition (GI)” value in the assay on NCI-H460 [14] was determined as 14%; in the assay on A-431 [15], 28%; in the assay on DU-145 [16] it was 30%.

As to `O=C1OC(=O)C2C3CCC(O3)C12` (stereo not drawn) [DEMETHYL-CANTHARIDIN], the GI50 with HT-29 [1] turned out to be 23 µM; in assay [2], 23 µM; in assay [3], 36 µM; in the assay on SW480 [4], 41 µM; in the assay on MCF7 [5] it was 34 µM; in the assay on A2780 it was 27 µM. Also, the GI50 was above 100 µM in the assay with NCI-H460 [6], 72 µM with A-431 [7] and 90 µM in the assay with DU-145 [8].

Turning to `C/C=C/CO[C@H]1OC(=O)[C@H]2[C@@H]1[C@@H]1CC[C@H]2O1`, the GI50 in the assay on HT-29 [1] turned out to be 42 µM; in [2], 55 µM; in assay [3] it was 84 µM; with SW480 [4], 93 µM; in the assay on MCF7 [5], 77 µM; in the assay with A2780, 57 µM. The GI50 with NCI-H460 [6], with A-431 [7] and with DU-145 [8] was above 100 µM throughout.

(Values after ChEMBL document CHEMBL2040765, “Synthesis and anticancer activity of a series of norcantharidin analogues” (2012).)
